# Key:
# [1] = biological target: T1, TRPML3 coexpressed with dynamin (Homo sapiens, UniProt Q8TDD5); assay: Calcium imaging, HEK293 cells coexpressing wild type dynamin with TRPML3; type: cell-based; conditions: compared to control experiments
# T1 sequence (Q8TDD5 1-553): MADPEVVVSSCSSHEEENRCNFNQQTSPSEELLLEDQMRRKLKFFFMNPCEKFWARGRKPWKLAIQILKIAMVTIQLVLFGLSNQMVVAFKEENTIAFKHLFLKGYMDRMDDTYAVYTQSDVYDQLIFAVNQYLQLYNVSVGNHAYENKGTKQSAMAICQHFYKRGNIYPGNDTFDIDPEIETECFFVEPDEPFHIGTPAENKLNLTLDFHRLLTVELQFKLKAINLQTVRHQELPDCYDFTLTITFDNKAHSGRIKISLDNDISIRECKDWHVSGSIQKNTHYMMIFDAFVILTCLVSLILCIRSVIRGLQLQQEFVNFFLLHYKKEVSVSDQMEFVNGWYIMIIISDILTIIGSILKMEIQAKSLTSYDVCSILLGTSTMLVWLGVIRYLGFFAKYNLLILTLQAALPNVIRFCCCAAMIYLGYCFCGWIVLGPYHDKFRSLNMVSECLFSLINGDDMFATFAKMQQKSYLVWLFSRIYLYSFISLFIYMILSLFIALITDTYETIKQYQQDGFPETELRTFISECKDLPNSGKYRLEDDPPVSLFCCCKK
# Procedure, shortened: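 HEK293 cells were transiently cotransfected (Genejammer) with wild-type dynamin and TRPML3 and imaged 24 h later. Cells on glass coverslips were loaded with 4 µM fura-2-AM in bath solution (mM: 138 NaCl, 6 KCl, 2 MgCl2, 2 CaCl2, 10 HEPES, 5.5 D-glucose; pH 7.4). Responses to activators were compared with control transfections.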
# [2] = test system: TRPM2, TRPV2, TRPC3, TRPN1, TRPA1; assay: Fura-2 calcium imaging selectivity, HEK293 cells expressing other TRP channels; type: cell-based
# Procedure, shortened: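 HEK293 cells were transiently transfected (Genejammer) with expression vectors for each TRP channel and measured 24 h later. Cells on coverslips were loaded with 4 μM fura-2-AM in bath solution (mM: 138 NaCl, 6 KCl, 2 MgCl₂, 2 CaCl₂, 10 HEPES, 5.5 D-glucose, pH 7.4). [Ca²⁺]i increases to 10 µM test compound were imaged on a monochromator-based system.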
# [3] = test system: cochlear hair cells; assay: Recording from acutely isolated cochlear hair cells; type: cell-based, rat; conditions: up-to 100 µM; in SBS, SN-2 also in ELS
# [4] = biological target: T2, TRPML3 (Homo sapiens, UniProt Q8TDD5); type: cell-based; conditions: HEK293, read-out: Max % Activation (TRPML3)
# T2 sequence (Q8TDD5 1-553): T1 sequence (Q8TDD5 1-553)
# Procedure, shortened: (§1)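 HEK293 lines stably expressed YFP-fused human TRPML3 or zebrafish TRPN1 (G418 0.8 mg/ml, twice subcloned) and were plated at 1,500 cells/well for 23 h at 37 °C. After Fluo-8 loading (1 h 37 °C, 30 min RT), a 5 s basal read and 120 s post-addition read were taken. Max/basal ratios were normalized to DMSO and carbachol (87 µM).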
# [5] = test system: melanocytes expressing dynamin; assay: Calcium imaging, melanocytes transfected with wild type dynamin; type: cell-based, human; conditions: 30 µM
# Procedure, shortened: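 Human epidermal melanocytes (medium 254 plus HMGS) were transfected with wild-type dynamin, DynK44A or YFP control. Intracellular Ca2+ was imaged after applying compounds at 30 µM each. Data are mean ± SEM from at least 3 independent experiments of 20–30 cells each.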
# [6] = biological target: T2, TRPML3; assay: Excised; type: cell-based
# [7] = biological target: T2, TRPML3; assay: Fura-2 calcium imaging, HEK293 cells transiently expressing TRPML3; type: cell-based
# Procedure, shortened: (§2)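 HEK293 cells were transiently transfected (Genejammer) with the human channel construct or YFP control and measured 24 h later. Cells on glass coverslips were loaded with 4 µM fura-2-AM in bath solution (mM: 138 NaCl, 6 KCl, 2 MgCl2, 2 CaCl2, 10 HEPES, 5.5 D-glucose; pH 7.4). Compounds were applied at 10 µM and the F340/F380 ratio recorded. Values are mean ± SEM, n≥3.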
# [8] = biological target: T3, TRPML2 (Homo sapiens, UniProt Q8IZK6); assay: Fura-2 calcium imaging, HEK293 cells expressing TRPML2; type: cell-based; conditions: 10 µM
# T3 sequence (Q8IZK6 1-566): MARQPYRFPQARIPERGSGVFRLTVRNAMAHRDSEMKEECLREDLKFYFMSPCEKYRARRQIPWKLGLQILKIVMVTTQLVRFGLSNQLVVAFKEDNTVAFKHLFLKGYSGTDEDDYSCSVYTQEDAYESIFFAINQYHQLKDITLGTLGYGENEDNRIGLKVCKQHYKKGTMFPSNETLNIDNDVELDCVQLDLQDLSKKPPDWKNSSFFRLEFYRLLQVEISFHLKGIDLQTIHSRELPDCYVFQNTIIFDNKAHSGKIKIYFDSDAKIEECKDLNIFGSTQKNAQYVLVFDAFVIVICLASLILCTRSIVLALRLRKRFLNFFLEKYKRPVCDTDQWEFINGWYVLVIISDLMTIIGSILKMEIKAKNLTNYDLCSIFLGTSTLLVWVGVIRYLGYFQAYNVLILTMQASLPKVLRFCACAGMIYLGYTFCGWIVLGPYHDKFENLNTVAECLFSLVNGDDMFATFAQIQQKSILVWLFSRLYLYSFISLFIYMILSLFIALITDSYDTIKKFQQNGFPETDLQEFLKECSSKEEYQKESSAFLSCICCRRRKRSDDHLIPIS
# Procedure, shortened: as §2
# [9] = biological target: danio rerio TRPN1 (Danio rerio, UniProt Q7T1G6); type: cell-based
# Sequence of danio rerio TRPN1 (Q7T1G6 1-1614): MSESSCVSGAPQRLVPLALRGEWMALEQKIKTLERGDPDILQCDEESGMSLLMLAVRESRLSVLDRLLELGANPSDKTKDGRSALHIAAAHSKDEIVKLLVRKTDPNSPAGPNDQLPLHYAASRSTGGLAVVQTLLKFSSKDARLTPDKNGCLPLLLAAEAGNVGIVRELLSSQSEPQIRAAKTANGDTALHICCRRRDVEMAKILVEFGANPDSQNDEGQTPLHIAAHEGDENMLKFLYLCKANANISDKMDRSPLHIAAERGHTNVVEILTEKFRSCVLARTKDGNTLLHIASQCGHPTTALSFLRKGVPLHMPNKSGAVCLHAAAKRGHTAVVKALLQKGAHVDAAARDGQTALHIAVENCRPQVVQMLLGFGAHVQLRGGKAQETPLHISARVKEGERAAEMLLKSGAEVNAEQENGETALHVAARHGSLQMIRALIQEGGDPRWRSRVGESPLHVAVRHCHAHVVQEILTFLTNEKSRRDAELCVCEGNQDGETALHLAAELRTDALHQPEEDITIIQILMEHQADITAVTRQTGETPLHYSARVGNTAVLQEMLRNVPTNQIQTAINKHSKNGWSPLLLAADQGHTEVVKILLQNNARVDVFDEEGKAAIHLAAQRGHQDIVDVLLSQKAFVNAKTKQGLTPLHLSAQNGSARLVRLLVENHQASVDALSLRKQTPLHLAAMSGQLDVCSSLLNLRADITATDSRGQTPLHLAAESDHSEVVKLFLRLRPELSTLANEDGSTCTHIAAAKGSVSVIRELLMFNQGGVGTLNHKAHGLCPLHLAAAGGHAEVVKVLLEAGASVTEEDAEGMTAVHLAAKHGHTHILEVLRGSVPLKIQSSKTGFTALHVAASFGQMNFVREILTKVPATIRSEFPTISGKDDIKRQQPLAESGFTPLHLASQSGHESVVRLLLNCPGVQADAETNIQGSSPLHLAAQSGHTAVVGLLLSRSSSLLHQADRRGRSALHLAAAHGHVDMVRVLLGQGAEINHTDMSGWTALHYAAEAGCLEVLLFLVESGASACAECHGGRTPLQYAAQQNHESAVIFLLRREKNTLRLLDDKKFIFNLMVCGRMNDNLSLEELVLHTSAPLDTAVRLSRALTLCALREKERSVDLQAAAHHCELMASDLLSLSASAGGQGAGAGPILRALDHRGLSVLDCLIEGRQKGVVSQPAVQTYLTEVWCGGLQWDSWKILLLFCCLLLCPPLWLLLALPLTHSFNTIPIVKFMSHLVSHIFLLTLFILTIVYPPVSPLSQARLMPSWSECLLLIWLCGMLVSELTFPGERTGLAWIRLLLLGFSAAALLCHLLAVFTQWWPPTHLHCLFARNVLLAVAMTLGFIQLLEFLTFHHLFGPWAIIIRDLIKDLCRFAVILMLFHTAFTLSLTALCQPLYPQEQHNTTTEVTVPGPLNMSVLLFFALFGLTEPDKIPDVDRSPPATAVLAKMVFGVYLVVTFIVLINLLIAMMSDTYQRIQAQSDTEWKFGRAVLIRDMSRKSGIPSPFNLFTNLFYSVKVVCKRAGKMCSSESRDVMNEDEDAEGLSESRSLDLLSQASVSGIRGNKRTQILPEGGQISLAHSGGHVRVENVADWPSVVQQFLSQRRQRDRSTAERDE
# Procedure, shortened: as §1
# [10] = test system: primary human epidermal melanocytes; assay: Calcium imaging in primary human epidermal melanocytes; type: cell-based; conditions: concentrations up-to 100 µM; SN-2 at 30 µM and 100 µM
# Procedure, shortened: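 Primary neonatal human epidermal melanocytes were cultured in medium 254 with HMGS at 37 °C and 5% CO2. Intracellular Ca2+ was imaged after applying compounds at 100 µM, with one compound also at 30 µM. Data are mean ± SEM from more than 3 independent experiments of 20–30 cells each.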
# [11] = biological target: T4, TRPML3 coexpressed with TRPML1 (Homo sapiens, UniProt Q8TDD5); assay: Calcium imaging, HEK293 cells coexpressing TRPML3 with TRPML1; type: cell-based; conditions: 10 µM
# T4 sequence (Q8TDD5 1-553): T1 sequence (Q8TDD5 1-553)
# Procedure, shortened: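 Human TRPML3 and TRPML1 were transiently coexpressed in HEK293 cells (Genejammer) and imaged 24 h post-transfection. Cells on glass coverslips were loaded with 4 μM fura-2-AM in bath solution (mM: 138 NaCl, 6 KCl, 2 MgCl₂, 2 CaCl₂, 10 HEPES, 5.5 D-glucose, pH 7.4) and read on a monochromator imaging system. Test compound was 10 μM. Mean ± SEM, n≥3 independent experiments, 20–30 cells each.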
smiles,measurement,setting,value
"Cc1cc(C)c(C2=NOC3C4CCC(C4)C23)c(C)c1 (centres unmarked) [SN-2, 5-mesityl-3-oxa-4-azatricyclo[5.2.1.0∼2,6∼]dec-4-ene]",response when wild type dynamin coexpressed with TRPML3 in HEK293 cells,[1],reduction in response
same,activation of other TRP channels tested,[2],did not show any activity on other TRP channels
same,TRPML3 channel activity in cochlear hair cells,[3],"Neither compound at concentrations of up-to 100 µM, with or without endolymph-like extracellular solution, elicited TRPML3 channel activity"
same,Emax,[4],149 ± 11%
same,response in melanocytes expressing wild type dynamin,[5],reduction of the response
same,conductance of TRPML3 channels,"[6]; activated with 10 µM SN-2, at −80 mV, estimate",approximately 10 pS
same,TRPML3 activity in excised patches,[6]; patches held at −80 mV,markedly increased TRPML3 activity
same,⊗F340/F380 (TRPML3),"[7]; 10 µM compound, mean ±SEM (n≥3)",1.08 ±0.05
same,kinetics of intracellular calcium increase,[7]; TRPML3-transfected HEK293 cells,much more rapid increase than the other compounds
same,response in HEK293 cells expressing TRPML2,[8],did not show any activity
same,EC50,[9],> 29.9 µM
same,Emax,"[9]; HEK293, read-out: Max % Activation (Control)",3 ± 1%
same,[Ca2+]i response in primary human epidermal melanocytes,[10],elicited a stronger response
same,calcium imaging response when TRPML1 was coexpressed with TRPML3,[11],strong reduction of the calcium imaging responses

# From article PMC2834294 (Chemistry & biology, 2010)
